Counter-ions that a name gives are not always drawn.
Legend:
Type in all cases: functional, cell-based
RBL-2H3 [1] = test: Antiallergic activity against antigen-IgE-mediated degranulation in rat RBL2H3 cells assessed as inhibition of DNP-BSA-induced beta-hexosaminidase release preincubated for 10 mins before DNP-BSA challenge measured after 10 mins
How it was run: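 Test sample was added to each RBL-2H3 well 10 min before DNP-BSA challenge. β-Hexosaminidase released into the medium was determined 10 min after challenge.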

RBL-2H3 [2] = test: Antiallergic activity against antigen-IgE-mediated degranulation in rat RBL2H3 cells assessed as inhibition of DNP-BSA-induced IL4 release preincubated for 10 mins before DNP-BSA challenge measured after 4 hrs
How it was run: (§1)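 Test sample was added to each RBL-2H3 well 10 min before DNP-BSA challenge. TNF-α and IL-4 released into the medium were measured 4 h after challenge.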

RBL-2H3 [3] = test: Antiallergic activity against antigen-IgE-mediated degranulation in rat RBL2H3 cells assessed as inhibition of DNP-BSA-induced TNFalpha release preincubated for 10 mins before DNP-BSA challenge measured after 4 hrs; how it was run: as §1

| Structure (SMILES) | IC50 (RBL-2H3 [1]) [µM] | IC50 (RBL-2H3 [2]) [µM] | IC50 (RBL-2H3 [3]) [µM] |
| --- | --- | --- | --- |
| C=CC(=O)Oc1ccc(C(OC(=O)C=C)c2ccccc2)cc1 (stereo unspecified) | 28 | – | – |
| CCC(=O)Oc1ccc(C(OC(=O)CC)c2ccccc2)cc1 (stereo unspecified) | 38 | – | – |
| CC(C)C(=O)Oc1ccc(C(OC(=O)C(C)C)c2ccccc2)cc1 (stereo unspecified) | > 100 | – | – |
| COC(=O)Oc1ccc(C(OC(=O)OC)c2ccccc2)cc1 (stereo unspecified) | 18 | – | – |
| O=COc1ccc(C(OC=O)c2ccccc2)cc1 (stereo unspecified) | > 100 | – | – |
| CN1CCC(=C2c3ccccc3CC(=O)c3sccc32)CC1 [KETOTIFEN FUMARATE] | 158 | – | – |

Second part, the compound after the results:

| IC50 (RBL-2H3 [1]) [µM] | IC50 (RBL-2H3 [2]) [µM] | IC50 (RBL-2H3 [3]) [µM] | Structure (SMILES) |
| --- | --- | --- | --- |
| 36 | – | – | CC(=O)Oc1ccc(C(OC(=O)C(C)(C)C)c2ccccc2)cc1 (stereo unspecified) |
| 14 | – | – | CC(=O)Oc1ccc(C(OC(C)=O)c2ccccc2)cc1 (stereo unspecified) |
| 6.5 | 12 | 11 | COC(=O)OC(c1ccccc1)c1ccc(OC(C)=O)cc1 (stereo unspecified) |
| 17 | 23 | 28 | CC(=O)Oc1ccc(C(OC(=O)c2ccccc2)c2ccccc2)cc1 (stereo unspecified) |
| > 100 | – | – | CC(=O)Oc1ccc(C(O)c2ccccc2)cc1 (stereo unspecified) |
| 27 | – | – | CC(=O)Oc1ccc(C(OC(=O)C(C)C)c2ccccc2)cc1 (stereo unspecified) |

Source: ChEMBL document CHEMBL1136910, “Acetoxybenzhydrols as highly active and stable analogues of 1'S-1'-acetoxychavicol, a potent antiallergic principal from Alpinia galanga” (Bioorg Med Chem Lett, 2009)
